Data published in PMC8647718 (Free radical biology & medicine, 2020).
Where “and” joins values, the source holds several entries; their conditions need not be identical. Identical values can stand only once. Blank lines part the entries; values can stand above or below the compound they belong to.

Tests used:
[1] = system: AhR; experiment: AhR-luciferase; assay type: cell-based, mouse; conditions: for AhR activation CQ (concentration of quadrupling): H1L6.1c3 cells, luciferase fold vs DMSO normalized to viability
[2] = system: Nrf2; experiment: ARE-luciferase reporter assay in HepG2-ARE cells; assay type: cell-based; conditions: 24 h, 0–25 μM, (−) = concentration range tested did not quadruple Nrf2 activation
[3] = system: H1L6.1c3 cells; experiment: MTT cell viability assay in H1L6.1c3 cells; conditions: for IC50: Mus musculus, read-out: AhR activation IC50 (cell viability reduced by half)
[4] = system: HepG2-ARE cells; experiment: MTT cell viability assay in HepG2-ARE cells; assay type: cell-based; conditions: read-out: Nrf2 activation IC50 (cell viability reduced by half)
[5] = system: heme oxygenase-1 (HO-1); experiment: HO-1 protein level, immunoblot of HT-29 whole cell lysates; assay type: cell-based, human; conditions: GarD 0–25 μM, 24 h
Procedure, shortened: (§1)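 HT-29 cells treated for 24 h with test compound, tBHQ 50 μM or FICZ 0.5 μM as references. Densities were normalised to β-actin. Mean ± SD of triplicate experiments; one-way ANOVA with Tukey test, P ≤ 0.05.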

[6] = system: occludin; experiment: Occludin tight junction protein level, immunoblot in HT-29 cells; assay type: cell-based, human; conditions: HT-29, GarD 0–25 μM, 24 h
[7] = system: Nrf2; experiment: Total Nrf2 protein level, immunoblot of HT-29 whole cell lysates; assay type: cell-based, human; conditions: GarD 0–25 μM, 24 h
Procedure, shortened: as §1

[8] = system: HT-29 cells; experiment: tBHP-induced ROS production; assay type: cell-based, human
[9] = system: ZO-2, ZO-3, claudin-1 and claudin-4; experiment: Other TJ proteins, immunoblot in HT-29 cells; assay type: cell-based, human; conditions: HT-29, GarD 0–25 μM, data not shown
[10] = system: AhR; experiment: AhR nuclear translocation, immunoblot of nuclear proteins in HT-29 cells; assay type: cell-based, human; conditions: HT-29, 1 h; GarD 12.5 μM, FICZ 0.5 μM
Procedure, shortened: (§2)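 HT-29 cells exposed to test compound at 12.5 μM, with tBHQ 50 μM or FICZ 0.5 μM as reference activators, over a 6-h time course. Cytosolic and nuclear fractions were collected at set time points, quantified by BCA, and resolved by SDS-PAGE. Blots were probed for AhR or Nrf2, with densities normalised to β-actin or lamin A/C. At least three independent experiments; mean ± SD.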

[11] = system: Nrf2; experiment: Nrf2 nuclear translocation, immunoblot of nuclear proteins in HT-29 cells; assay type: cell-based, human; conditions: HT-29, 1 h; GarD 12.5 μM, tBHQ 50 μM
Procedure, shortened: as §2

[12] = system: ZO-1; experiment: ZO-1 tight junction protein level, immunoblot in HT-29 cells; assay type: cell-based, human; conditions: HT-29, GarD 0–25 μM, 24 h
[13] = system: HT-29 cells; experiment: Total intracellular ROS; assay type: cell-based, human; conditions: HT-29, 12 h; GarD 25 μM, tBHP 25 μM (positive control)
[14] = system: HT-29 monolayers; experiment: In vitro permeability assay of FITC-dextran through HT-29 monolayers; assay type: cell-based, human; conditions: HT-29 transwell, GarD 6.25 or 12.5 μM pretreatment 6 h, 100 μM tBHP 16 h
Procedure, shortened: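 HT-29 cells seeded at 1.5 × 10^5 cells/cm2 on transwell inserts and differentiated; only monolayers with TEER above 200 […] were used. Test compound was added apically for 6 h, then 100 μM tBHP for 16 h. Apical 4 kDa FITC-dextran (0.5 mg mL−1 in HBSS/HEPES), HBSS basolateral. Basolateral samples at 0.5–4 h read at 485/530 nm; % of control.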

[15] = system: ZO-1; experiment: ZO-1 immunofluorescence microscopy in HT-29 cells; assay type: cell-based, human
[16] = system: Cyp1a1; experiment: Cyp1a1 protein level, immunoblot of HT-29 cell lysates; assay type: cell-based, human; conditions: HT-29, 24 h; GarD 12.5 μM, FICZ 500 nM
Procedure, shortened: as §1

[17] = system: AhR; experiment: AhR protein level, immunoblot of HT-29 cell lysates; assay type: cell-based, human; conditions: HT-29, 24 h; GarD 12.5 μM, FICZ 500 nM
Procedure, shortened: as §1

[18] = system: Nrf2; conditions: HT-29 cells, 10 μM; cited from earlier work
[19] = system: ZO-1; experiment: tBHP oxidative stress-induced TJ disruption, ZO-1 immunoblot in HT-29 cells; assay type: cell-based, human; conditions: HT-29, tBHP 50 μM, 16 h
[20] = system: claudin-1; experiment: tBHP oxidative stress-induced TJ disruption, claudin-1 immunoblot in HT-29 cells; assay type: cell-based, human; conditions: HT-29, tBHP 50 μM, 16 h
[21] = system: occludin; experiment: tBHP oxidative stress-induced TJ disruption, occludin immunoblot in HT-29 cells; assay type: cell-based, human; conditions: HT-29, tBHP 50 μM, 16 h

SMILES: CC(C)=CCc1c(O)c(CC=C(C)C)c2oc3c(O)cccc3c(=O)c2c1O [Compound 1, 8-desoxygartanin]
AhR activation CQ (concentration of quadrupling) ([1]; 24 h): 0.162 ± 0.001 µM
Nrf2 activation CQ (concentration of quadrupling) [2]: 22.19 ± 1.24 µM

IC50 [4]: 63.6 ± 1.94 µM
SMILES: CC(C)=CCc1c(O)c(CC=C(C)C)c2oc3c(O)ccc(O)c3c(=O)c2c1O [Compound 2, gartanin]
Nrf2 activation CQ (concentration of quadrupling) [2]: 9.4 µM and 9.43 ± 1.90 µM
IC50 [3]: 36.5 ± 0.71 µM

SMILES: COc1c(O)cc2oc3cc(O)c(CC=C(C)C)c(O)c3c(=O)c2c1CC=C(C)C [Compound 3, α-mangostin]
Nrf2 activation CQ (concentration of quadrupling) [2]: 16.25 ± 0.46 µM

SMILES: COc1cc2oc3cc(O)c(OC)c(CC=C(C)C)c3c(=O)c2c(O)c1CC=C(C)C [Compound 5, β-mangostin]
CQ value relative to the rest of the compounds ([1]; AhR activation, H1L6 cells): 10–36 times higher
AhR activation CQ (concentration of quadrupling) ([1]; 24 h): 5.125 ± 0.006 µM

IC50 [4]: 38.5 ± 7.27 µM
SMILES: COc1c(O)cc2oc3cc(O)c(CC=C(C)C)c(O)c3c(=O)c2c1CCC(C)(C)O [Compound 6, garcinone D]
AhR activation CQ (concentration of quadrupling) ([1]; 24 h): 0.142 µM and 0.142 ± 0.008 µM
Nrf2 activation CQ (concentration of quadrupling) [2]: 8.0 µM and 8.08 ± 0.07 µM
increase in HO-1 protein vs control [5]: 37%
increase in occludin protein relative to untreated controls [6]: 22–91%
increase in total Nrf2 protein vs control [7]: 40%
AhR activation IC50 (cell viability reduced by half) ([3]; H1L6 cells, MTT, max 100 μM, (−) = did not exhibit >50% cell toxicity at the concentration range tested): without exhibiting >50% H1L6 cell toxicity
IC50 [3]: > 100 µM
suppression of tBHP-induced ROS production vs tBHP ([8]; HT-29, GarD pretreatment (0–25 μM, 6 h), dose-dependent): 25 to 68%
inducing effect on other TJ proteins (ZO-2, ZO-3, claudin-1, claudin-4) [9]: no inducing effect
nuclear AhR accumulation (peak) [10]: 3.8 fold increase vs control
nuclear Nrf2 level [11]: 1.9 fold greater than the control
increase in ZO-1 protein relative to untreated controls [12]: 34–83%
ROS level (DCF fluorescence) relative to untreated control [13]: 2 fold
tBHP induced leakage of FITC-dextran [14]: dose-dependently inhibited
ZO-1 intensity lost to tBHP treatment rescued ([15]; HT-29, 2-h pre-treatment GarD 12.5 μM, co-incubation with tBHP 16 h): 45%

SMILES: CC(C)=CCc1c(O)cc2oc3cc(O)c(O)c(CC=C(C)C)c3c(=O)c2c1O [Compound 7, γ-mangostin]
Nrf2 activation CQ (concentration of quadrupling) [2]: 14.93 ± 0.10 µM

increase in Cyp1a1 protein [16]: 3.5 fold
SMILES: O=Cc1c2[nH]c3ccccc3c2cc2[nH]c3ccccc3c12 [FICZ, 6-formylindolo[3,2-b] carbazole, reference compound]
increase of luminescence signal ([1]; FICZ 500 nM, 24 h, H1L6 cells): 43 fold of control
nuclear AhR accumulation (peak) [10]: 4.6 fold increase vs control
increase in AhR protein [17]: 2.8 fold

SMILES: C[S+]([O-])CCCCN=C=S (stereo not shown) [sulforaphane]
induction of Nrf2 relative to the control [18]: 200%

SMILES: CC(C)(C)OO [tBHP, tert-butyl hydroperoxide, reference compound]
reduction in ZO-1 compared to untreated controls [19]: 68%
increase in total ROS levels relative to controls ([8]; HT-29, 2 mM tBHP, 4 h): 2 fold
reduction in claudin-1 compared to untreated controls [20]: 48%
ROS level (DCF fluorescence) relative to untreated control [13]: 4 fold
reduction in occludin compared to untreated controls [21]: 28%
ZO-1 fluorescence intensity ([15]; HT-29, tBHP 50 μM, 16 h): 45 % of the control

SMILES: CC(C)(C)c1cc(O)ccc1O [tBHQ, tert-butyl hydroquinone, reference compound]
nuclear Nrf2 level [11]: Nuclear translocation of Nrf2 was also demonstrated
